# Assays:
# [1] = target: T1, PIKFYVE (Homo sapiens, UniProt Q9Y2I7); assay: Lipid kinase competition assay; format: binding; details: Table 2 / Figure 3 compound series, standard dose-response curve
# Outline: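 Competition binding: biotinylated kinase-specific control ligand on streptavidin magnetic beads formed affinity resin. DNA-tagged PIKFYVE, liganded beads and test compound were combined. Bound kinase was eluted and quantified by qPCR of its DNA tag. Kinase amount was plotted against test compound concentration, and Kd was fitted to a standard dose–response curve using the Hill equation.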
# [2] = target: T1, PIKFYVE; assay: PIKFYVE inhibition assay; format: biochemical
# T1 sequence (Q9Y2I7 whole entry): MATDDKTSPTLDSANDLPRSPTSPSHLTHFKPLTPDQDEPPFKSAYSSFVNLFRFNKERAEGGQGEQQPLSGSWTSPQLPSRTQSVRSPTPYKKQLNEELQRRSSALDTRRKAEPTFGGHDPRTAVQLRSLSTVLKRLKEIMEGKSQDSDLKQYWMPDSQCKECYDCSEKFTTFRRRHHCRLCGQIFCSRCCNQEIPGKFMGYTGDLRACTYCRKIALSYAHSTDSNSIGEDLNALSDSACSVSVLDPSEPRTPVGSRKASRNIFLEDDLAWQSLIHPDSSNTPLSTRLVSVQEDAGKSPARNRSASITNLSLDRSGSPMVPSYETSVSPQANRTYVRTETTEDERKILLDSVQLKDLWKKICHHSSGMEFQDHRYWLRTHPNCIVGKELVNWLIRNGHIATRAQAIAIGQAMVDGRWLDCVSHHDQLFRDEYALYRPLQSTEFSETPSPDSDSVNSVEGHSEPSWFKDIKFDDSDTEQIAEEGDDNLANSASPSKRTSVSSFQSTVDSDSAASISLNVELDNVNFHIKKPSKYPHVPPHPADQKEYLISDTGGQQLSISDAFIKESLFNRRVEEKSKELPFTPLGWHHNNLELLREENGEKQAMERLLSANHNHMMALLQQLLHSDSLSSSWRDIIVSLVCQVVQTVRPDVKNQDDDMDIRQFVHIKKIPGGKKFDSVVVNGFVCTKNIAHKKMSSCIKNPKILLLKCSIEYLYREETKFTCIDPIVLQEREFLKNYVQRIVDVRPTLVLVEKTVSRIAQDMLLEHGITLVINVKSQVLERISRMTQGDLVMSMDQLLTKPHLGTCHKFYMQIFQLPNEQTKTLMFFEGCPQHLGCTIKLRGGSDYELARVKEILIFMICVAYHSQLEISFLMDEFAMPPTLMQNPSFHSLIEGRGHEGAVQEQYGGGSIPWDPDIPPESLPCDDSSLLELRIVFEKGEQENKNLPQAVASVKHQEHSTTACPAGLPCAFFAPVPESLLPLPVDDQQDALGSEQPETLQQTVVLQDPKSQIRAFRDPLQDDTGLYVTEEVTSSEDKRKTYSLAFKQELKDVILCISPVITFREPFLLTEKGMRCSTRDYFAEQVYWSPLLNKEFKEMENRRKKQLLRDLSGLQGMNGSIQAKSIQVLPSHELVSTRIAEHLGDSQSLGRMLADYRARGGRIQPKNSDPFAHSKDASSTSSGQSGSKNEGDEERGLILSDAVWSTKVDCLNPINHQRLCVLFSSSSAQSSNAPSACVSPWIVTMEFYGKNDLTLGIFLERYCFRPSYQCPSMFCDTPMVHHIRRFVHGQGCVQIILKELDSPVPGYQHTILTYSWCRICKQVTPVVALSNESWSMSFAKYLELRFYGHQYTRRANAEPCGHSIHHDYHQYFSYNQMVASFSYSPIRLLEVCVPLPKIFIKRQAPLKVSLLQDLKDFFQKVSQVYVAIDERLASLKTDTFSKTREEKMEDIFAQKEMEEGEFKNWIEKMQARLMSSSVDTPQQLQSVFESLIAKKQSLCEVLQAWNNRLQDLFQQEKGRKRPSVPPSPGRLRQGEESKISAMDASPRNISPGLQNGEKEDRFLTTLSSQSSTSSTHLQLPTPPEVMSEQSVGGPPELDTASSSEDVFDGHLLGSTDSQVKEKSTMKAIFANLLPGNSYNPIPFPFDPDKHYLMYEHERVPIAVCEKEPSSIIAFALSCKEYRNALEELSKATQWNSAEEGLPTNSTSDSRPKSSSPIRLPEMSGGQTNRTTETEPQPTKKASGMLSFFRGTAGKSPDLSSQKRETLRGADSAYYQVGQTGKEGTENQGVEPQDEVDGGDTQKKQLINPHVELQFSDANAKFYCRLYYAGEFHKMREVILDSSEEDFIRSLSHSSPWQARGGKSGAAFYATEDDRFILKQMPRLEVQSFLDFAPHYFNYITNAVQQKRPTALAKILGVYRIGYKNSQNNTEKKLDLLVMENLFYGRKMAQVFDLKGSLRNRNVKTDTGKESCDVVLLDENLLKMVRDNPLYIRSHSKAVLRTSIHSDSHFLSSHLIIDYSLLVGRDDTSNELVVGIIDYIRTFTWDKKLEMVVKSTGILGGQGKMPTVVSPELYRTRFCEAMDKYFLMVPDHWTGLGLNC
smiles,measurement,setting,value
"CCOC(=O)c1[nH]c2ccc(OC)cc2c1/C=C/C(=O)c1ccncc1 [2l, (E)-Ethyl 5-Methoxy-3-(3-oxo-3-(pyridin-4-yl)prop-1-en-1-yl)-[1H]-indole-2-carboxylate]",Kd,[1],> 500 nM
same,IC50,[2],446 nM
